Measured values published in PubChem BioAssay.
Inconclusive results are not listed.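 How the source made its calls, unless noted: active means viability at or below 27.92% in each of two runs, the all-compound median minus 4 SD; inconclusive means no clear call, values can overlap the other calls; inactive means the rest.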

Experiments:
[1] = S. cerevisiae growth inhibition in permissive medium (OD615), pilot counter-assay for S. cerevisiae lifespan shortening project, permissive growth control (AID 705;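 active means growth inhibition above 25% in both replicates, a cutoff set 3 SD above the mean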); conditions: OD615, 24 h, at 10 µM, active compounds read high
Summary of the method: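 System – S. cerevisiae with engineered DeaD lifespan system · Buffer or medium – SC raffinose/galactose permissive medium · Schedule – cells pre-grown 4 h, then 24 h compound exposure, 30 °C humidified · Technique – culture turbidity as optical density at 615 nm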

[2] = S. cerevisiae growth inhibition in restrictive medium, OD615, pilot screen, restrictive growth control, yeast lifespan reduction project (AID 706;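 active means growth inhibition above a set limit, 3 SD over mean compound inhibition, in both replicates, cut at about 43% in these data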;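 further: modified DeaD lifespan yeast strain shifted to restrictive glucose medium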); conditions: OD615, 48 h, at 10 µM, active compounds read high
Summary of the method: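 Material: engineered S. cerevisiae DeaD strain / Medium: glucose-based CSMM-D restrictive medium / Compound: single dose of 10 µM compound final, 0.25% DMSO / Timing: 4 h pre-incubation, 48 h exposure at 30 °C / Technique: OD615 absorbance reading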

[3] = doxorubicin toxicity protection in MRP-1 cells – H69AR cells, CellTiter-Glo, duplicate, MRP-1 activator project, pilot screen (AID 807;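 active means viability increase at or above a cutoff of the median across tested compounds plus 3 SD, cut at about 8.5% in these data, passing the limit was not always enough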;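 further: compound pretreatment 18-22 h then 72 h combined with doxorubicin; 0% = doxorubicin alone and 100% = vehicle without doxorubicin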); conditions: H69AR viability with doxorubicin, CellTiter-Glo luminescence; at 10 µM; active compounds read high
[4] = viability of HCT116 without oncogenic beta-catenin – human colon tumor cells, pilot screen (AID 823;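 active means cell viability at or below a set limit in both duplicate runs, the limit being the all-compound median minus 4 SD, cut at about 23% in these data, passing the limit was not always enough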;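 further: 0% = wells killed by 20 µM Hyamine and 100% = untreated DMSO cell wells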); conditions: HCT116 beta-catenin knockout viability, CellTiter-Glo, 60 h; at 10 µM; active compounds read low
[5] = viability of PTEN-null HCT116 cells – cell-based, HCT116 clonal line, CellTiter-Glo, pilot screen (AID 824); conditions: HCT116 PTEN-deleted viability, 60 h, at 10 µM, active compounds read low;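 further: 0% = 20 µM Hyamine control and 100% = vehicle cell control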
[6] = RAM pathway blockade in budding yeast – dse1pr::URA3 reporter, 5-FOA selection, pilot screen (AID 869;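 active means inhibition over a set limit, the all-compound mean plus 3 SD, in both replicate runs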;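 further: 0% = DMSO wells with no growth and 100% = 10 µM 1-NA-PP1 with full growth; RAM network block rescues cells from 5-FOA so hits raise OD615 growth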); conditions: S. cerevisiae dse1pr::URA3 5-FOA growth, OD615, 2 d; at 10 µM; active compounds read high; strain carries analog-sensitive mutant Cbk1 kinase
[7] = RAM signaling pathway blockade in yeast – S. cerevisiae, Pdr1DBD-CYC8 efflux-inhibited sensitized strain, primary screen (AID 1298;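 active means RAM network inhibition above 8.4% in each of two replicates, 3 SD over the compound average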;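 further: 0% = DMSO untreated cells without growth and 100% = 10 µM 1-NA-PP1 full growth; higher means more yeast growth rescued from 5-FOA killing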); conditions: S. cerevisiae cbk1-as DSE1-URA3 strain, 5-FOA growth OD615, 2 d; at 50 µM; active compounds read high

COc1ccc(OC)c(C2CC(=O)N3CN(c4ccccc4F)CSC3=C2C#N)c1 (configuration not stated)
inactive: growth inhibition [1] 8.3% | growth inhibition [2] 14.5% | viability increase [3] -1.77% | viability [4] 98.3% | viability [5] 101% | inhibition [6] 1.03% | RAM network inhibition [7] 8.39%

COc1ccc(OC)c2c(C)cc(NCCN3CCOCC3)nc12
inactive: growth inhibition [1] -14.7% | growth inhibition [2] -2.92% | viability increase [3] -4.52% | viability [4] 81.5% | viability [5] 84.9% | inhibition [6] 1.78% | RAM network inhibition [7] 2.55%

Nc1nnc(N2CCc3ccccc32)s1
inactive: growth inhibition [1] -1.08% | growth inhibition [2] 16.4% | viability increase [3] -4.19% | viability [4] 105% | viability [5] 102% | inhibition [6] 0.805% | RAM network inhibition [7] 0.42%

CCOc1ccc(N(CC(=O)NCc2ccccc2)S(=O)(=O)c2c(C)noc2C)cc1
inactive: growth inhibition [1] -21.6% | growth inhibition [2] -21.6% | viability increase [3] -0.68% | viability [4] 101% | viability [5] 95.1% | inhibition [6] 4.04% | RAM network inhibition [7] 3.95%

c1ccc2cc3[nH]c(CN4CCCCC4)nc3cc2c1
inactive: growth inhibition [1] -19.8% | growth inhibition [2] -13.4% | viability increase [3] -2.94% | viability [4] 95.9% | viability [5] 87.6% | inhibition [6] 1.58% | RAM network inhibition [7] 5.29%

CCOC(=O)C1Cn2c(nc3c(c2=O)C(C)(CC)Cc2ccccc2-3)S1 (configuration not stated)
inactive: growth inhibition [1] -4.55% | growth inhibition [2] 5.55% | viability increase [3] -2.18% | viability [4] 82.1% | viability [5] 77.7% | inhibition [6] 1.5% | RAM network inhibition [7] 3.03%

CCCc1nnc(NC(=O)CC(=O)OCC)s1
inactive: growth inhibition [1] 6.47% | growth inhibition [2] -8.03% | viability increase [3] -1.07% | viability [4] 97% | viability [5] 93.1% | inhibition [6] 0.96% | RAM network inhibition [7] -0.11%

O=C(c1cccc(S(=O)(=O)N2CCOCC2)c1)N1CCOCC1
inactive: growth inhibition [1] -3.56% | growth inhibition [2] -5.11% | viability increase [3] -0.71% | viability [4] 101% | viability [5] 97.9% | inhibition [6] 0.835% | RAM network inhibition [7] 1.18%

COc1ccc(OC)c(C2CC(=O)N3CN(c4ccccc4)CSC3=C2C#N)c1 (configuration not stated)
inactive: growth inhibition [1] 0.46% | growth inhibition [2] 26.8% | viability increase [3] -4.09% | viability [4] 96.2% | viability [5] 94.5% | inhibition [6] 1.09% | RAM network inhibition [7] 0.06%

COc1cccc(N2C(=O)C3ON(c4ccccc4)C(c4cccs4)C3C2=O)c1 (configuration not stated)
inactive: growth inhibition [1] -13% | growth inhibition [2] 15.5% | viability increase [3] -0.83% | viability [4] 107% | viability [5] 97.8% | inhibition [6] 2.65% | RAM network inhibition [7] 4.23%

O=C(CC(=O)N1CCN(c2ccccn2)CC1)Nc1ccc2nc3n(c(=O)c2c1)CCCCC3
inactive: growth inhibition [1] -3.13% | growth inhibition [2] -3.46% | viability increase [3] 0.08% | viability [4] 101% | viability [5] 100% | inhibition [6] 0.87% | RAM network inhibition [7] 2.7%

CCCS(=O)(=O)NCCc1cc2ccc(OC)cc2[nH]c1=O
inactive: growth inhibition [1] -13.2% | growth inhibition [2] -5.31% | viability increase [3] -2.79% | viability [4] 97.4% | viability [5] 90.1% | inhibition [6] 2.56% | RAM network inhibition [7] 2.19%

C=CCOC(=O)C1=C(C)NC(=O)NC1c1ccc(Cl)cc1 (configuration not stated)
inactive: growth inhibition [1] -3.88% | growth inhibition [2] -3.15% | viability increase [3] 0.95% | viability [4] 102% | viability [5] 88.2% | inhibition [6] -0.115% | RAM network inhibition [7] 2.31%

COc1ccccc1N1CCN(C(=O)CN(c2ccccc2OC)S(=O)(=O)c2ccccc2)CC1
inactive: growth inhibition [1] -0.685% | growth inhibition [2] -7.83% | viability increase [3] -1.57% | viability [4] 87.5% | viability [5] 83.9% | inhibition [6] 0.845% | RAM network inhibition [7] 4.88%

CCc1ccccc1NC1c2ccccc2C(=O)N1Cc1ccco1 (configuration not stated)
inactive: growth inhibition [1] -4.26% | growth inhibition [2] 12.8% | viability increase [3] -4.71% | viability [4] 97.1% | viability [5] 84.8% | inhibition [6] 2.31% | RAM network inhibition [7] 3.95%

CCOC(=O)C1C(=O)CC(C)(O)C(C(=O)OCC)C1c1ccco1 (configuration not stated)
inactive: growth inhibition [1] -11% | growth inhibition [2] -5.69% | viability increase [3] -1.04% | viability [4] 101% | viability [5] 103% | inhibition [6] 1.04% | RAM network inhibition [7] 2.45%

CCOC(=O)Cn1c(=O)oc2cc(S(=O)(=O)N3CCC(N4CCCCC4)CC3)ccc21
inactive: growth inhibition [1] -7.51% | growth inhibition [2] -9.77% | viability increase [3] 0.75% | viability [4] 101% | viability [5] 105% | inhibition [6] 1.06% | RAM network inhibition [7] 0.21%

COc1cccc(C(c2sc3ncnn3c2O)N2CCc3ccccc3C2)c1 (configuration not stated)
inactive: growth inhibition [1] -0.12% | growth inhibition [2] 2.29% | viability increase [3] 2.58% | viability [4] 104% | viability [5] 93.2% | inhibition [6] 1.8% | RAM network inhibition [7] 11.3%

COc1cccc(OCC(=O)N(Cc2nc(-c3ccc(Cl)cc3)no2)C(C)C)c1
inactive: growth inhibition [1] -4.67% | growth inhibition [2] -2.81% | viability increase [3] 2.88% | viability [4] 91% | viability [5] 89.7% | inhibition [6] 3.32% | RAM network inhibition [7] 3.59%

Cc1ccc(-c2nc(CS(=O)(=O)CC(=O)NC3CCCCC3C)c(C)o2)cc1 (configuration not stated)
inactive: growth inhibition [1] -15.3% | growth inhibition [2] -32.8% | viability increase [3] -0.44% | viability [4] 93% | viability [5] 87.4% | inhibition [6] 1.73% | RAM network inhibition [7] 7.21%

O=C1CC(C(=O)N2CCN(c3ccc(F)cc3)CC2)CN1CCc1ccccc1 (configuration not stated)
inactive: growth inhibition [1] -1.65% | growth inhibition [2] 5.89% | viability increase [3] -2.3% | viability [4] 99.2% | viability [5] 92.6% | inhibition [6] -0.23% | RAM network inhibition [7] 1.03%

COc1cccc(-c2nc(CS(=O)(=O)CC(=O)NCc3ccccc3OC)c(C)o2)c1
inactive: growth inhibition [1] 5.72% | growth inhibition [2] 2.59% | viability increase [3] -1.62% | viability [4] 95.9% | viability [5] 89.1% | inhibition [6] 1.55% | RAM network inhibition [7] 3.2%

COc1ccc(OC)c(S(=O)(=O)NCCc2cn3ccsc3n2)c1
inactive: growth inhibition [1] -6.71% | growth inhibition [2] -11.5% | viability increase [3] -2.28% | viability [4] 105% | viability [5] 103% | inhibition [6] 3.81% | RAM network inhibition [7] 3.59%

COC(=O)c1ccc2c(c1)NC(=O)C1CCCN21 (configuration not stated)
inactive: growth inhibition [1] 7.72% | growth inhibition [2] 12.4% | viability increase [3] -0.72% | viability [4] 91.2% | viability [5] 89.8% | inhibition [6] 0.305% | RAM network inhibition [7] -1.29%

CCOC(=O)N1CCC(NC(=O)CCc2c(C)nc3c(c(C)nn3-c3ccccc3)c2C)CC1
inactive: growth inhibition [1] -8.02% | growth inhibition [2] 0.22% | viability increase [3] -1.37% | viability [4] 100% | viability [5] 89.5% | inhibition [6] 2.38% | RAM network inhibition [7] 4.08%

CCOc1ccccc1NC(=O)C1Cc2ccccc2CN1S(C)(=O)=O (configuration not stated)
inactive: growth inhibition [1] -8.32% | growth inhibition [2] -7.46% | viability increase [3] -5.66% | viability [4] 82.9% | viability [5] 80.6% | inhibition [6] 0.37% | RAM network inhibition [7] 3%

CC(=O)NCC(=O)OCC(=O)c1ccc(C)c(C)c1
inactive: growth inhibition [1] -7.93% | growth inhibition [2] -2.07% | viability increase [3] -1.39% | viability [4] 88.8% | viability [5] 95.1% | inhibition [6] 0.75% | RAM network inhibition [7] -0.41%

COc1ccc(N2CCN(c3cc(C)c4ccc(O)cc4n3)CC2)cc1
inactive: growth inhibition [1] 3.12% | growth inhibition [2] 10.5% | viability increase [3] -2.1% | viability [4] 75.7% | viability [5] 79.8% | inhibition [6] 0.39% | RAM network inhibition [7] 6.62%

CC(C)C12CN3CC(C(C)C)(CN(C1)C3c1ccccc1)C2O (configuration not stated)
inactive: growth inhibition [1] 6% | growth inhibition [2] 2.74% | viability increase [3] -1.42% | viability [4] 96.2% | viability [5] 93.6% | inhibition [6] 1.8% | RAM network inhibition [7] 3.93%

Cc1nn(-c2ccccc2)c(C)c1C(=O)OCC(=O)Nc1ccc2c(c1)OCO2
inactive: growth inhibition [1] -15.6% | growth inhibition [2] -15.7% | viability increase [3] -0.97% | viability [4] 95.3% | viability [5] 92.9% | inhibition [6] 3.68% | RAM network inhibition [7] 3.09%

O=C(OCC(=O)c1cccs1)c1ccc(NC(=O)c2ccco2)cc1
inactive: growth inhibition [1] -6.02% | growth inhibition [2] -19.9% | viability increase [3] -3.62% | viability [4] 96.9% | viability [5] 76.1% | inhibition [6] 0.87% | RAM network inhibition [7] 0.26%

CCN1CCN(Cc2nc3c(c(=O)n(C)c(=O)n3C)n2Cc2ccccc2Cl)CC1
inactive: growth inhibition [1] -8.38% | growth inhibition [2] -13.4% | viability increase [3] -3.38% | viability [4] 91.7% | viability [5] 91.6% | inhibition [6] 1.17% | RAM network inhibition [7] 0.71%

Cc1ccsc1-c1nc(CSCC(=O)N2CCN(c3ccccc3)CC2)c(C)o1
inactive: growth inhibition [1] -4.56% | growth inhibition [2] 26.6% | viability increase [3] -3.18% | viability [4] 61.6% | viability [5] 65.6% | inhibition [6] 0.75% | RAM network inhibition [7] 7.89%

CC1CCN(S(=O)(=O)c2ccc3c(c2)oc(=O)n3CC(=O)NCc2ccc3c(c2)OCO3)CC1
inactive: growth inhibition [1] -1.64% | growth inhibition [2] -15.8% | viability increase [3] 4.02% | viability [4] 81.4% | viability [5] 76.7% | inhibition [6] 3.27% | RAM network inhibition [7] 2.06%

Cn1cccc1Cc1nnc(SCC(=O)NC2CCCCC2)n1-c1ccc(F)cc1
inactive: growth inhibition [1] 1.67% | growth inhibition [2] -4.1% | viability increase [3] -1.86% | viability [4] 95.4% | viability [5] 96.7% | inhibition [6] 1.08% | RAM network inhibition [7] 4.28%

CCC(=O)Nc1ccc(S(=O)(=O)N2CCc3ccccc3C2)cc1
inactive: growth inhibition [1] -7.58% | growth inhibition [2] -3.42% | viability increase [3] -3.43% | viability [4] 89.1% | viability [5] 90.1% | inhibition [6] 0.395% | RAM network inhibition [7] 10%
